Measured values as given in ChEMBL document CHEMBL5338802, “To Fold or Not to Fold: Diastereomeric Optimization of an α-Helical Antimicrobial Peptide” (J Med Chem, 2023).
Values after ≈ are worked out from the molar mass of the structure shown. Non-standard residues stand in square brackets, D forms with d. Residues, ends and D or L forms follow the SMILES beside them.

Assays:
[1] = Induction of membrane disruption in eukaryotic inner membrane mimic EYPC vesicles assessed as carboxyfluorescein leakage at 10 ug/ml measured after 240 secs by fluorescence based assay; format: cell membranes; details: dose 10.0 µg/ml, time 240.0 sec
[2] = system: Erythrocyte; assay: Hemolytic activity in human RBC incubated for 4 hrs by visual analysis; format: toxicity, cell-based
[3] = system: Staphylococcus aureus; assay: Antimicrobial activity against methicillin-resistant Staphylococcus aureus COL assessed as microbial growth inhibition incubated for 16 to 20 hrs by MTT assay; format: functional; details: time 16-20 hrs
Procedure, shortened: (§1)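 Broth microdilution in Mueller–Hinton broth pH 7.4. Overnight LB colony culture diluted to OD600 0.022; roughly 5 × 10^5 CFU final inoculum. Static incubation at 37 °C for 16–20 h, then MTT added at room temperature. MIC is the lowest concentration with no visible growth, read by eye. Two independent duplicates.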

[4] = system: Klebsiella pneumoniae; assay: Antimicrobial activity against Klebsiella pneumoniae NCTC418 assessed as microbial growth inhibition incubated for 16 to 20 hrs by broth microdilution method; format: functional; details: time 16-20 hrs; procedure, shortened: as §1
[5] = system: Burkholderia cenocepacia; assay: Antimicrobial activity against multidrug-resistant Burkholderia cenocepacia assessed as microbial growth inhibition incubated for 16 to 20 hrs by broth microdilution method; format: functional; details: time 16-20 hrs
Procedure, shortened: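 Broth microdilution in Mueller–Hinton broth pH 7.4. Peptides serially diluted 1/2 from 2 mg/mL water stocks over 0.5–64 μg/mL. Overnight LB colony culture diluted to OD600 0.022; roughly 5 × 10^5 CFU final inoculum. Static incubation at 37 °C for 16–20 h, then MTT added at room temperature. MIC is the lowest concentration with no visible growth, read by eye. Two independent duplicates.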

[6] = system: Pseudomonas aeruginosa; assay: Antimicrobial activity against Pseudomonas aeruginosa PAO1 assessed as microbial growth inhibition incubated for 16 to 20 hrs by broth microdilution method; format: functional; details: time 16-20 hrs
Procedure, shortened: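 Broth microdilution in MH broth, pH 7.4. An overnight LB colony culture (37 °C, 180 rpm) was diluted to OD600 0.022, giving about 5 × 10^5 CFU per well. MTT was then added, and MIC was read by eye as the lowest concentration without visible growth. Two independent duplicates were run.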

Molecule	MHC [2]	also measured
CC(C)C[C@H](NC(=O)[C@H](CCCCN)NC(=O)[C@H](N)CCCCN)C(=O)N[C@@H](CC(C)C)C(=O)N[C@H](CCCCN)C(=O)N[C@H](CC(C)C)C(=O)N[C@H](CC(C)C)C(=O)N[C@@H](CCCCN)C(=O)N[C@@H](CC(C)C)C(=O)N[C@@H](CC(C)C)C(=O)N[C@H](CC(C)C)C(N)=O	1000 µg/mL	Activity [1]: 3%
CC(C)C[C@H](NC(=O)[C@H](CC(C)C)NC(=O)[C@@H](CC(C)C)NC(=O)[C@H](CCCCN)NC(=O)[C@@H](CC(C)C)NC(=O)[C@H](CC(C)C)NC(=O)[C@@H](CCCCN)NC(=O)[C@H](CC(C)C)NC(=O)[C@@H](CC(C)C)NC(=O)[C@H](CCCCN)NC(=O)[C@@H](N)CCCCN)C(N)=O	> 2000 µg/mL	Activity [1]: 3%
CC[C@H](C)[C@H](NC(=O)[C@@H](NC(=O)[C@@H](NC(=O)[C@@H](CCCCN)NC(=O)[C@@H](NC(=O)[C@@H](NC(=O)[C@@H](CCCCN)NC(=O)[C@@H](NC(=O)[C@@H](NC(=O)[C@@H](CCCCN)NC(=O)[C@H](N)CCCCN)[C@@H](C)CC)[C@@H](C)CC)[C@@H](C)CC)[C@@H](C)CC)[C@@H](C)CC)[C@@H](C)CC)C(N)=O (H-[dK][dK]II[dK]II[dK]III-NH2)	125 µg/mL	MIC [3]: > 64 µg/mL; MIC [4]: > 64 µg/mL
CC(C)C[C@H](NC(=O)[C@H](CC(C)C)NC(=O)[C@H](CC(C)C)NC(=O)[C@H](CCCCN)NC(=O)[C@@H](CC(C)C)NC(=O)[C@H](CC(C)C)NC(=O)[C@H](CCCCN)NC(=O)[C@@H](CC(C)C)NC(=O)[C@@H](CC(C)C)NC(=O)[C@@H](CCCCN)NC(=O)[C@@H](N)CCCCN)C(N)=O	62.5 µg/mL	MIC [5]: > 64 µg/mL
CC(C)C[C@H](NC(=O)[C@H](CC(C)C)NC(=O)[C@H](CC(C)C)NC(=O)[C@@H](CCCNC(=N)N)NC(=O)[C@H](CC(C)C)NC(=O)[C@H](CC(C)C)NC(=O)[C@@H](CCCNC(=N)N)NC(=O)[C@H](CC(C)C)NC(=O)[C@H](CC(C)C)NC(=O)[C@@H](CCCNC(=N)N)NC(=O)[C@H](N)CCCNC(=N)N)C(N)=O (H-[dR][dR]LL[dR]LL[dR]LLL-NH2)	125 µg/mL	MIC [3]: 2 µg/mL (≈ 1.39 µM)
CC(C)C[C@H](NC(=O)[C@H](CC(C)C)NC(=O)[C@H](CC(C)C)NC(=O)[C@H](CCCCN)NC(=O)[C@H](CC(C)C)NC(=O)[C@H](CC(C)C)NC(=O)[C@@H](CCCCN)NC(=O)[C@H](CC(C)C)NC(=O)[C@H](CC(C)C)NC(=O)[C@@H](CCCCN)NC(=O)[C@@H](N)CCCCN)C(N)=O	< 15.6 µg/mL	
CC(C)C[C@H](NC(=O)[C@H](CC(C)C)NC(=O)[C@H](CC(C)C)NC(=O)[C@H](CCCCN)NC(=O)[C@H](CC(C)C)NC(=O)[C@@H](CC(C)C)NC(=O)[C@H](CCCCN)NC(=O)[C@@H](CC(C)C)NC(=O)[C@@H](CC(C)C)NC(=O)[C@@H](CCCCN)NC(=O)[C@@H](N)CCCCN)C(N)=O	250 µg/mL	
CC(C)CC(NC(=O)C(CC(C)C)NC(=O)C(CC(C)C)NC(=O)C(CCCCN)NC(=O)C(CC(C)C)NC(=O)[C@H](CC(C)C)NC(=O)C(CCCCN)NC(=O)C(CC(C)C)NC(=O)C(CC(C)C)NC(=O)C(CCCCN)NC(=O)C(N)CCCCN)C(N)=O (stereo partly drawn)	2000 µg/mL	
CC(C)C[C@H](NC(=O)[C@H](CC(C)C)NC(=O)[C@H](CC(C)C)NC(=O)[C@H](CCCCN)NC(=O)[C@H](CC(C)C)NC(=O)[C@H](CC(C)C)NC(=O)[C@H](CCCCN)NC(=O)[C@@H](CC(C)C)NC(=O)[C@@H](CC(C)C)NC(=O)[C@@H](CCCCN)NC(=O)[C@@H](N)CCCCN)C(N)=O	< 15.6 µg/mL	MIC [5]: > 64 µg/mL
CC(C)C[C@H](NC(=O)[C@H](CC(C)C)NC(=O)[C@H](CC(C)C)NC(=O)[C@H](CCCCN)NC(=O)[C@@H](CC(C)C)NC(=O)[C@@H](CC(C)C)NC(=O)[C@H](CCCCN)NC(=O)[C@@H](CC(C)C)NC(=O)[C@@H](CC(C)C)NC(=O)[C@H](CCCCN)NC(=O)[C@@H](N)CCCCN)C(N)=O	1000 µg/mL	
CC(C)C[C@H](NC(=O)[C@H](CC(C)C)NC(=O)[C@H](CC(C)C)NC(=O)[C@H](CCCCN)NC(=O)[C@H](CC(C)C)NC(=O)[C@H](CC(C)C)NC(=O)[C@H](CCCCN)NC(=O)[C@H](CC(C)C)NC(=O)[C@H](CC(C)C)NC(=O)[C@@H](CCCCN)NC(=O)[C@@H](N)CCCCN)C(N)=O	< 15.6 µg/mL	MIC [5]: > 64 µg/mL
CC(C)C[C@H](NC(=O)[C@H](CC(C)C)NC(=O)[C@H](CC(C)C)NC(=O)[C@@H](CCCCN)NC(=O)[C@H](CC(C)C)NC(=O)[C@H](CC(C)C)NC(=O)[C@@H](CCCCN)NC(=O)[C@H](CC(C)C)NC(=O)[C@H](CC(C)C)NC(=O)[C@@H](CCCCN)NC(=O)[C@H](N)CCCCN)C(N)=O	1000 µg/mL	
CC(C)C[C@H](NC(=O)[C@H](CC(C)C)NC(=O)[C@H](CC(C)C)NC(=O)[C@H](CCCCN)NC(=O)[C@@H](CC(C)C)NC(=O)[C@@H](CC(C)C)NC(=O)[C@@H](CCCCN)NC(=O)[C@H](CC(C)C)NC(=O)[C@H](CC(C)C)NC(=O)[C@H](CCCCN)NC(=O)[C@@H](N)CCCCN)C(N)=O	31.3 µg/mL	
CC(C)C[C@H](NC(=O)[C@@H](CC(C)C)NC(=O)[C@H](CC(C)C)NC(=O)[C@@H](CCCCN)NC(=O)[C@H](CC(C)C)NC(=O)[C@@H](CC(C)C)NC(=O)[C@H](CCCCN)NC(=O)[C@@H](CC(C)C)NC(=O)[C@H](CC(C)C)NC(=O)[C@@H](CCCCN)NC(=O)[C@@H](N)CCCCN)C(N)=O	> 2000 µg/mL	
CC(C)C[C@H](NC(=O)[C@H](CC(C)C)NC(=O)[C@H](CC(C)C)NC(=O)[C@H](CCCCN)NC(=O)[C@H](CC(C)C)NC(=O)[C@H](CC(C)C)NC(=O)[C@H](CCCCN)NC(=O)[C@H](CC(C)C)NC(=O)[C@H](CC(C)C)NC(=O)[C@@H](CCCCN)NC(=O)[C@H](N)CCCCN)C(N)=O	< 15.6 µg/mL	MIC [5]: > 64 µg/mL
CC(C)C[C@@H](NC(=O)[C@@H](CC(C)C)NC(=O)[C@@H](CC(C)C)NC(=O)[C@@H](CCCCN)NC(=O)[C@@H](CC(C)C)NC(=O)[C@@H](CC(C)C)NC(=O)[C@@H](CCCCN)NC(=O)[C@@H](CC(C)C)NC(=O)[C@@H](CC(C)C)NC(=O)[C@@H](CCCCN)NC(=O)[C@H](N)CCCCN)C(N)=O	125 µg/mL	
CC(C)C[C@H](NC(=O)[C@H](CCCCN)NC(=O)[C@H](CC(C)C)NC(=O)[C@H](CC(C)C)NC(=O)[C@@H](CCCCN)NC(=O)[C@H](N)CCCCN)C(=O)N[C@@H](CC(C)C)C(=O)N[C@@H](CCCCN)C(=O)N[C@@H](CC(C)C)C(=O)N[C@H](CC(C)C)C(=O)N[C@H](CC(C)C)C(N)=O	1000 µg/mL	
CC(C)CC(NC(=O)C(CC(C)C)NC(=O)C(CC(C)C)NC(=O)C(CCCCN)NC(=O)C(CC(C)C)NC(=O)C(CC(C)C)NC(=O)C(CCCCN)NC(=O)C(CC(C)C)NC(=O)C(CC(C)C)NC(=O)C(CCCCN)NC(=O)C(N)CCCCN)C(N)=O (racemic)	1000 µg/mL	
CC(C)C[C@H](NC(=O)[C@@H](CC(C)C)NC(=O)[C@H](CC(C)C)NC(=O)[C@H](CCCCN)NC(=O)[C@@H](CC(C)C)NC(=O)[C@H](CC(C)C)NC(=O)[C@H](CCCCN)NC(=O)[C@@H](CC(C)C)NC(=O)[C@@H](CC(C)C)NC(=O)[C@H](CCCCN)NC(=O)[C@@H](N)CCCCN)C(N)=O	> 2000 µg/mL	
H-KKIIKIIKIII-NH2	62.5 µg/mL	MIC [3]: > 64 µg/mL; MIC [4]: > 64 µg/mL; MIC [6]: > 64 µg/mL
CC(C)C[C@H](NC(=O)[C@H](CC(C)C)NC(=O)[C@@H](CC(C)C)NC(=O)[C@H](CCCCN)NC(=O)[C@@H](CC(C)C)NC(=O)[C@@H](CC(C)C)NC(=O)[C@H](CCCCN)NC(=O)[C@@H](CC(C)C)NC(=O)[C@@H](CC(C)C)NC(=O)[C@H](CCCCN)NC(=O)[C@@H](N)CCCCN)C(N)=O	> 2000 µg/mL	Activity [1]: 4%
CC(C)C[C@H](NC(=O)[C@H](CC(C)C)NC(=O)[C@@H](CC(C)C)NC(=O)[C@@H](CCCCN)NC(=O)[C@H](CC(C)C)NC(=O)[C@H](CC(C)C)NC(=O)[C@@H](CCCCN)NC(=O)[C@@H](CC(C)C)NC(=O)[C@H](CC(C)C)NC(=O)[C@H](CCCCN)NC(=O)[C@@H](N)CCCCN)C(N)=O	125 µg/mL	Activity [1]: 2%
CC(C)C[C@H](NC(=O)[C@H](CC(C)C)NC(=O)[C@@H](CCCCN)NC(=O)[C@H](CC(C)C)NC(=O)[C@H](CC(C)C)NC(=O)[C@@H](CCCCN)NC(=O)[C@@H](CC(C)C)NC(=O)[C@H](CC(C)C)NC(=O)[C@H](CCCCN)NC(=O)[C@@H](N)CCCCN)C(=O)N[C@H](CC(C)C)C(N)=O	> 2000 µg/mL	
CC(C)C[C@H](NC(=O)[C@H](CC(C)C)NC(=O)[C@@H](CC(C)C)NC(=O)[C@H](CCCCN)NC(=O)[C@H](CC(C)C)NC(=O)[C@@H](CC(C)C)NC(=O)[C@H](CCCCN)NC(=O)[C@H](CC(C)C)NC(=O)[C@@H](CC(C)C)NC(=O)[C@@H](CCCCN)NC(=O)[C@@H](N)CCCCN)C(N)=O	> 2000 µg/mL	
